What was measured:
Format in all cases: functional
[1] = species: Homo sapiens; test: Percentage of judgments reporting an aftertaste at a concentration of 495 ppm and character thereof
[2] = species: Homo sapiens; test: Experimentally determined perceived intensity of compound at a concentration of 495 ppm (mean value)
Summary of the method: (§1)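 Trained human sensory panel of judges tasted aqueous solutions of the compound. Samples had to be ≥95 weight % pure (HPLC, proton titration, Karl Fischer), non-mutagenic in five Salmonella typhimurium strains with and without microsomal activation, and non-toxic in a single-oral-dose mouse test. Perceived intensity (Ip) was read from time–intensity curves at 4- or 6-s intervals and averaged. Outliers at the 95% level were rejected by t-value. Values reported as mean (2Sm).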

[3] = species: Homo sapiens; test: Number of taste judgments per compound
[4] = species: Homo sapiens; test: Sweet character at a concentration of 252 ppm (mean value)
Summary of the method: (§2)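 Trained human sensory panel (Swartz method) tasted dilute aqueous solutions of the compounds, which had to be ≥95 weight percent pure and free of mutagenicity and toxicity. Taste character is reported as the mean value with 2S_m limits. Data deviating excessively at the 95% confidence level were rejected by the t-value method.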

[5] = species: Homo sapiens; test: Sour character at a concentration of 252 ppm (mean value); summary of the method: as §2
[6] = species: Homo sapiens; test: Percentage of judgments reporting an aftertaste at a concentration of 252 ppm and character thereof; Bitter
Summary of the method: (§3)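 Trained judges tasted aqueous solutions of the compounds, which had to be ≥95 weight percent pure and to have passed mutagenicity and single oral dose toxicity screening. The value is the percentage of panel judgments reporting an aftertaste. Where given, its character is recorded as sweet, bitter or bitter-sweet.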

[7] = species: Homo sapiens; test: Intensity calculated on a weight basis relative to an 85500 ppm sucrose solution at a concentration of 252 ppm (mean value)
Summary of the method: (§4)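 Trained human panel tasted aqueous solutions of purity-checked (≥95 weight percent) compounds cleared for mutagenicity and mouse oral toxicity. Weight-basis intensity I_w = perceived intensity × (85500 ppm sucrose / compound concentration in ppm). The mean is reported with 2S_m limits; data deviating excessively at 95% confidence were rejected by the t-value method.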

[8] = species: Homo sapiens; test: Experimentally determined perceived intensity of compound at a concentration of 252 ppm (mean value); summary of the method: as §1
[9] = species: Homo sapiens; test: Bitter character at a concentration of 252 ppm (mean value)
Summary of the method: (§5)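 Trained human panel tasted aqueous solutions. Each judge reported whether there was an aftertaste and its character (sweet, bitter or bitter-sweet). The value is the percentage of judgments reporting a bitter aftertaste.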

[10] = species: Homo sapiens; test: Sweet / Bitter character at a concentration of 252 ppm (mean value)
[11] = species: Homo sapiens; test: Intensity calculated on a molar basis relative to a 0.25 M sucrose solution at a concentration of 252 ppm (mean value)
Summary of the method: (§6)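 Trained human judges tasted aqueous solutions of the test compound; compounds were first required to be ≥95 weight percent pure and free of mutagenicity (five Salmonella typhimurium strains, ± microsomal activation) and of single oral dose mouse toxicity. Molar intensity I_m = perceived intensity × (0.25 M sucrose / compound molar concentration). The mean is reported with 2S_m limits; outliers were rejected at 95% confidence by t-value.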

[12] = species: Homo sapiens; test: Salty character at a concentration of 252 ppm (mean value); summary of the method: as §2
[13] = species: Homo sapiens; test: Other taste character at a concentration of 252 ppm (mean value); summary of the method: as §2
[14] = species: Homo sapiens; test: Experimentally determined perceived intensity of compound at a concentration of 2400 ppm (mean value); summary of the method: as §1
[15] = species: Homo sapiens; test: Percentage of judgments reporting an aftertaste at a concentration of 2400 ppm and character thereof; summary of the method: as §3
[16] = species: Homo sapiens; test: Intensity calculated on a weight basis relative to an 85500 ppm sucrose solution at a concentration of 248 ppm (mean value); summary of the method: as §4
[17] = species: Homo sapiens; test: Sour character at a concentration of 248 ppm (mean value)
[18] = species: Homo sapiens; test: Salty character at a concentration of 248 ppm (mean value)
[19] = species: Homo sapiens; test: Bitter character at a concentration of 248 ppm (mean value); summary of the method: as §5
[20] = species: Homo sapiens; test: Experimentally determined perceived intensity of compound at a concentration of 248 ppm (mean value); summary of the method: as §1
[21] = species: Homo sapiens; test: Sweet / Bitter character at a concentration of 248 ppm (mean value); 8/92
[22] = species: Homo sapiens; test: Sweet character at a concentration of 248 ppm (mean value)
[23] = species: Homo sapiens; test: Intensity calculated on a molar basis relative to a 0.25 M sucrose solution at a concentration of 248 ppm (mean value); summary of the method: as §6
[24] = species: Homo sapiens; test: Other taste character at a concentration of 248 ppm (mean value); summary of the method: as §2
[25] = species: Homo sapiens; test: Percentage of judgments reporting an aftertaste at a concentration of 248 ppm and character thereof; summary of the method: as §3
[26] = species: Homo sapiens; test: Experimentally determined perceived intensity of compound at a concentration of 4100 ppm (mean value); summary of the method: as §1

SMILES: COc1ccc(CCC(=O)c2c(O)cc(OC(C(=O)[O-])C(=O)[O-])cc2O)cc1O.[Na+].[Na+]
- Judgments [1]: 0
- IP [2]: 0
- Judgments [3]: 1

SMILES: O=C(O)CCc1cccc(O)c1
- Taste character [4]: 0
- Taste character [5]: 96
- Judgments [6]: 38
- IW [7]: 160
- IP [8]: 0.46
- Taste character [9]: 4
- Judgments [3]: 8
- Taste character [10]: 0
- IM [11]: 80
- Taste character [12]: 0
- Taste character [13]: 0

SMILES: COc1ccc(CCC(=O)c2c(O)cc(OC(CCC(=O)[O-])C(=O)[O-])cc2O)cc1O.[Na+].[Na+] (stereo not given)
- IP [14]: 0
- Judgments [3]: 1
- Judgments [15]: 0

SMILES: O=C([O-])COc1cc(O)c(C(=O)CCc2ccc(O)c(O)c2)c(O)c1.[Na+]
- IW [16]: 52
- Taste character [17]: 0
- Taste character [18]: 0
- Taste character [19]: 33
- IP [20]: 0.15
- Taste character [21]: 8
- Judgments [3]: 12
- Taste character [22]: 3
- IM [23]: 56
- Taste character [24]: 64
- Judgments [25]: 38

SMILES: COc1ccc(-c2cc(=O)c3c(O)cc(OCCCS(=O)(=O)[O-])cc3o2)cc1O.[K+]
- IP [26]: 0
- Judgments [3]: 1
